Activity calls are given as the source filed them. The rule behind the calls is not given here.
Assays:
[1] = Cytotoxicity against human HepG2.2.15 cells […] by MTT assay; type: cell-based, HepG2 2.2.15
Outline: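 HepG2.2.15 cells were seeded at 2×10^5 cells/mL and dosed with graded compound concentrations after 24 h. Medium with compound was refreshed at 72 h, then cells were kept a further 72 h. MTT was added for 4 h, formazan was dissolved in DMSO and absorbance read at 490 nm. The value is CC50, the concentration giving 50% cytotoxicity.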

[2] = Selectivity index, ratio of CC50 for human HepG2.2.15 cells to EC50 for HBV infected in human HepG2.2.15 cells; type: toxicity, cell-based; conditions: read-out: Ratio CC50/EC50
Outline: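 Selectivity index is calculated as CC50/EC50. CC50 comes from an MTT assay and EC50 from qRT-PCR of intracellular HBV DNA. Both use HepG2.2.15 cells dosed for two 72 h periods with a medium renewal between them.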

[3] = (§1) Inhibition of DHBV DNA polymerase derived from infected duckling liver assessed as decrease in biotin-11-dUTP incorporation using poly (A)/oligo(dT)15 as template/primer after 1 hr by ELISA; set-up: species or system Duck hepatitis B virus
Outline: (§2)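 Enzyme is DHBV polymerase from liver homogenate of infected ducklings. It was pelleted, and the 35% and 40% fractions of a sucrose density gradient were pooled and used at a "1/100" dilution of one liver's yield. Oligo(dT)15 primer is covalently immobilized on the plate. The mix contains 17.5 µg/ml poly(A), 8 µM dTTP, 2 µM biotin-11-dUTP, 5 mM DTT, 17 mM MgCl2, 65 µg/ml BSA, 50 mM Tris-HCl pH 8.3 and 75 mM KCl. Incubation is 1 h at 37 °C. After BSA blocking, streptavidin-alkaline phosphatase is added and PNPP signal is read after NaOH stop. Line 6 is tested at 100 µM and line 7 at 200 µM.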

Duck hepatitis B virus [4] = experiment: as §1; outline: as §2
Hepatitis B virus [5] = experiment: Antiviral activity against HBV infected in human HepG2.2.15 cells assessed as inhibition of viral DNA levels at 10 uM after […] by qRT-PCR analysis; type: functional, organism-based
Outline: (§3)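 HepG2.2.15 cells were seeded at 2×10^5 cells/mL and exposed to compound 24 h later. Compound-containing medium was renewed at 72 h and cells were kept another 72 h. After a PBS wash, intracellular HBV DNA was extracted from lysates and quantified by qRT-PCR. Line 1 gives the 50% inhibitory concentration; lines 2 and 3 test single concentrations of 10 µM and 20 µM.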

Duck hepatitis B virus [6] = experiment: Inhibition of DHBV DNA polymerase derived from infected duckling liver assessed as decrease in biotin-11-dUTP incorporation using poly (A)/oligo(dT)15 as template/primer at 200 uM after 1 hr by ELISA; outline: as §2
Hepatitis B virus [7] = experiment: Antiviral activity against HBV infected in human HepG2.2.15 cells assessed as inhibition of viral DNA levels at 20 uM […] by qRT-PCR analysis relative to control; type: functional; outline: as §3
Duck hepatitis B virus [8] = experiment: Inhibition of DHBV DNA polymerase derived from infected duckling liver assessed as decrease in biotin-11-dUTP incorporation using poly (A)/oligo(dT)15 as template/primer at 100 uM after 1 hr by ELISA relative to control; outline: as §2

| Compound | CC50 [1] [µM] | selectivity ratio [2] | IC50 [3] [µM] | also measured |
| --- | --- | --- | --- | --- |
| N#Cc1ccc(CSc2nc(C(=O)N3CCCc4ccccc43)c(I)c(=O)[nH]2)cc1 | > 100 | > 62 | > 200 |  |
| O=C(O)P(=O)(O)O [FOSCARNET] |  |  | 6.54 | inhibition (Duck hepatitis B virus [4]): Dose-dependent effect |
| CC(=O)c1ccc(CSc2nc(Cc3cc(C)cc(C)c3)c(I)c(=O)[nH]2)cc1 | 78.3 | 6.4 | 42.9 |  |
| N#Cc1ccc(CSc2nc(Cn3nnc4ccccc43)c(I)c(=O)[nH]2)cc1 |  |  | 128 | inhibition (Hepatitis B virus [5]): inactive |
| N#Cc1ccc(CSc2nc(CN3CCc4ccccc4C3)c(I)c(=O)[nH]2)cc1 |  |  | 60.5 |  |
| Cc1cc(C)cc(Cc2nc(SCc3ccc([N+](=O)[O-])cc3)[nH]c(=O)c2I)c1 | 39 | 5.9 | 33 |  |
| N#Cc1ccc(CSc2nc(C(=O)NCCCc3ccccc3)c(I)c(=O)[nH]2)cc1 | > 50 | > 30 | > 200 |  |
| N#Cc1ccc(CSc2nc(CN3CCCCC3)c(I)c(=O)[nH]2)cc1 |  |  |  | inhibition (Hepatitis B virus [5]): inactive; inhibition (Duck hepatitis B virus [6]): inactive |
| COC(=O)c1ccc(CSc2nc(Cc3cc(C)cc(C)c3)c(I)c(=O)[nH]2)cc1 | 64.8 | 5 | 38.8 |  |
| COC(=O)c1ccc(CSc2nc(Cc3cc(C)cc(C)c3)cc(=O)[nH]2)cc1 |  |  |  | inhibition at 20 µM (Hepatitis B virus [7]): 13.3%; inhibition (Duck hepatitis B virus [8]): 3.66% |
| O=c1[nH]c(SCc2ccc([N+](=O)[O-])cc2)nc(Cc2cc(F)cc(F)c2)c1I | > 100 | > 16 | 29.5 |  |
| Cc1cc(C)cc(Cc2nc(SCc3ccc(C#N)cc3)[nH]c(=O)c2I)c1 | 43.2 | 6.1 | 35.6 |  |
| O=c1cc(Cc2cc(F)cc(F)c2)nc(SCc2ccc([N+](=O)[O-])cc2)[nH]1 |  |  |  | inhibition at 20 µM (Hepatitis B virus [7]): 32.9%; inhibition (Duck hepatitis B virus [8]): 16.1% |
| Cc1cc(C)cc(Cc2nc(SCCOc3ccc([N+](=O)[O-])cc3)[nH]c(=O)c2I)c1 | 96.6 | 14 | 56 |  |
| CN1CCN(C(=O)c2nc(SCc3ccc(C#N)cc3)[nH]c(=O)c2I)CC1 | > 100 | > 38 |  | inhibition (Duck hepatitis B virus [6]): inactive |
| O=c1[nH]c(SCc2ccc([N+](=O)[O-])cc2)nc(Cn2nnc3ccccc32)c1I |  |  | 104 | inhibition (Hepatitis B virus [5]): inactive |
| O=c1[nH]c(SCc2ccc([N+](=O)[O-])cc2)nc(Cc2ccccc2)c1I | 52.7 | 7 | 42.8 |  |
| Cc1cc(C)cc(Cc2nc(SCCc3ccc([N+](=O)[O-])cc3)[nH]c(=O)c2I)c1 | 66.6 | 6.8 | 71.9 |  |
| Nc1ccn([C@H]2CS[C@@H](CO)O2)c(=O)n1 | > 100 | > 164 |  |  |

Source: ChEMBL document CHEMBL4219082, “2-Arylthio-5-iodo pyrimidine derivatives as non-nucleoside HBV polymerase inhibitors” (Bioorg Med Chem, 2018)
